Compound activity as filed in PubChem.
CSN inh: CSN deneddylation inhibition. inhibition, % at 12.5 µM. AID 651999. hit rate 0.38% among 360,000. Purified CSN, SCF-Nedd8-OG deneddylation, fluorescence polarization. Q92905;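 active means pattern-corrected inhibition above about 35%, with an unprinted fluorescence ratio check between 0.5 and 1.5, limit read from the data, passing the limit was not always enough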;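 further: 0% = enzyme with substrate and 100% = substrate without enzyme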
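Detection – fluorescence polarization · System – HEK293T-derived human Csn5 enzyme · Controls – substrate-only high control, full reaction low control · Timing – 90 min, room temperature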
HNF4A DNA FP: change in binding of human HNF4 alpha to DNA; HNF4a-FITC DNA binding, fluorescence polarization, 1 h; activity change, % at 10 µM; hit rate 0.3% among 360,000; AID 1224865; in the data active means activity change above about 30%, passing the limit was not always enough
TPT1 inh: blocks Candida albicans tRNA 2'-phosphotransferase; recombinant caTPT1, FP RNA substrate dephosphorylation; inhibition, % at 5 µM; hit rate 0.81% among 300,000; AID 1962;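 active means inhibition above the mean of all tested compounds plus 3 SD, set per screening campaign, cut at about 24% in these data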;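 further: plate controls were DMSO alone for no effect and ferristatin control at 100 nM for full effect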
Rpn11 block: Rpn11 (human) deubiquitinase inhibition. human 26S proteasome, Ub4-pepOG fluorescence polarization; 20S core pre-blocked with epoxomicin. calls only at 20 µM. O00487. hit rate 0.59% among 360,000. AID 588493;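 active means inhibition at 20 µM, scaled to each plate's controls, above about 33%, limit read from the data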
TPT1 inh confirm: TPT1 (C. albicans) inhibition, confirmation. shares compounds with TPT1 inh. recombinant caTPT1, fluorescence polarization, RNase T1 coupled. inhibition, % at 5 µM. hit rate 74% among 2,400. AID 2149;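 active means inhibition above the primary screen limit, the mean inhibition of all tested compounds plus 3 SD, cut at about 25% in these data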
RNase T1 counter: RNase T1 inhibition in TPT1 counter-screen. shares compounds with TPT1 inh. RNase T1 cleavage, fluorescence polarization, 1536-well. inhibition, % at 5 µM. hit rate 83% among 2,400;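 active means inhibition above the solvent-only control well mean plus 3 SD, limit set per screening run, cut at about 23% in these data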;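 further: plate controls were DMSO wells with enzyme for no effect and wells without RNase T1 for full effect; inhibitors block cleavage so intact labeled substrate keeps polarization high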
Rpn11 confirm: Rpn11 inhibition confirmation, single concentration; shares compounds with Rpn11 block; purified human 26S proteasome, Ub4-pepOG fluorescence polarization; proteasome pretreated with epoxomicin; inhibition, % at 20 µM; hit rate 29% among 1,900; AID 602318
MMP-2 counter-1: blocks human MMP-2, flagging nonselective RPN11 hits | shares compounds with Rpn11 block | recombinant MMP-2, FRET peptide cleavage fluorescence | inhibition, % at 20 µM | hit rate 4% among 1,900;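 further: human MMP-2 activated beforehand with APMA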
Thrombin FP: thrombin (bovine) inhibition counter-screen. shares compounds with Rpn11 block. bovine thrombin cleavage of Ub4-pepOG, fluorescence polarization. inhibition, % at 20 µM. hit rate 13% among 1,900. AID 602333;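 active means mean inhibition at least 40% at 20 µM, or signal 3 deviations below plate average, so some actives read negative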;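 further: plate controls were thrombin with DMSO for no effect and buffer wells lacking thrombin for full effect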
Target sequence (P00735 whole entry, looked up): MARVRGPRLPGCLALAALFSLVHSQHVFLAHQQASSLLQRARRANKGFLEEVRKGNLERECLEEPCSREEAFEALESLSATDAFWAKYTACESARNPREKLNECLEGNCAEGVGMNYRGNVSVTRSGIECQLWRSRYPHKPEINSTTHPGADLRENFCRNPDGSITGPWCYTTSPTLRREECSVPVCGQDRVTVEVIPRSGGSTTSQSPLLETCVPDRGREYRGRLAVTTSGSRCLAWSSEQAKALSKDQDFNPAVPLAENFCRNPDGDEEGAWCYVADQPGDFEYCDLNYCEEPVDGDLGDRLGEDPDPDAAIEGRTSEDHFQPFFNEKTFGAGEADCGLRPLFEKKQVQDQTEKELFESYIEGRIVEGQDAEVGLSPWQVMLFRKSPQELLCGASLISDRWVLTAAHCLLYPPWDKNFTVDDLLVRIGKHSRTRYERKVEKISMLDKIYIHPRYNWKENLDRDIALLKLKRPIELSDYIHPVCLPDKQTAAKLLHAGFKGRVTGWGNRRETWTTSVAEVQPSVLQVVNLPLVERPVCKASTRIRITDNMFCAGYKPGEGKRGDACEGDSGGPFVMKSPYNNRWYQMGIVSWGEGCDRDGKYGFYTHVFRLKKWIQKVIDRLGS
CSN5 deneddyl: validation of inhibitors of human CSN-mediated cullin deneddylation | inhibition, % at 16.6 µM | shares compounds with CSN inh | AID 720654 | hit rate 62% among 540 | Csn5 deneddylation of SCF-Nedd8OG, fluorescence polarization, 90 min; in the data active means inhibition above about 50%;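 further: 0% = DMSO with enzyme and 100% = no enzyme wells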
MMP-2 counter-2: MMP-2 (human) inhibition, counter-screen for CSN hits; shares compounds with CSN inh; AID 720655; hit rate 33% among 540; inhibition, % at 16.6 µM; recombinant MMP-2, FRET substrate fluorescence, 60 min;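 active means corrected plate-normalized z-score of 5 or more, or -5 or less, or inhibition of 15% or more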;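 further: plate controls were DMSO wells with enzyme for no effect and buffer wells lacking MMP-2 for full effect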
Thrombin counter: thrombin (bovine) inhibition, counter-screen for CSN hits. shares compounds with CSN inh. bovine thrombin cleavage of Ub4-pepOG, fluorescence polarization. inhibition, % at 16.6 µM. hit rate 49% among 540;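 active means inhibition at or above a set limit, with a fluorescence interference ratio between 0.5 and a set maximum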
The depositor's hits bear a star; i = inactive; · = no result given; + = active, no number; ! = a repeat was not active. Sampled rows, rich in hits. Any-hit rate of the full collection: about 1.5%. Unless noted, no stated cut-off is given here; in the data, active means inhibition above about 40%; inactive means the rest.

SMILES | CSN inh | HNF4A DNA FP | TPT1 inh | Rpn11 block | TPT1 inh confirm | RNase T1 counter | CSN5 deneddyl | MMP-2 counter-2 | Thrombin counter | others
COc1ccc(COC(=O)N/C=C/c2ccco2)cc1 | 0 | 15 | 21 | i | · | · | · | · | ·
O=C(CN1C(=O)/C(=C/c2ccco2)SC1=S)Nc1ccc(C(=O)O)c(O)c1 | 61* | -14 | 28* | + | 9 | 18 | 54* | 18* | 30* | Rpn11 confirm=43*;MMP-2 counter-1=35;Thrombin FP=2
O=C(CSc1cn[nH]n1)Nc1ccc(Cl)cc1Cl | 0 | 1 | -2 | i | · | · | · | · | ·
CCOc1ccc(Oc2ccc(C(F)(F)F)cc2NC(=O)C2=COCCO2)cc1 | 3 | -1 | · | i | · | · | · | · | ·
N=C1/C(=C\c2ccc(-c3cccc(Cl)c3)o2)C(=O)N=C2SC=C(c3ccccc3)N12 | 38* | 19 | 60* | + | 44* | 56* | 64* | 10 | 23* | Rpn11 confirm=73*;MMP-2 counter-1=34;Thrombin FP=49*
COc1cc(N=Nc2cccc(S(N)(=O)=O)c2)c2ccccc2c1N | 46* | 25 | 89* | + | 44* | 54* | 82* | 15 | 26*
N#C/C(=C/c1ccc(N2CCOCC2)o1)c1ccc(Br)cc1 | 80* | 112 | + | · | 171* | 159* | + | -37* | -51
CN(C)S(=O)(=O)c1ccc2c(c1)/C(=C/c1cc3c([nH]1)CCCC3)C(=O)N2 | 54* | 96 | 153* | · | 155* | 145* | 75* | -11 | 37
O=C(O)CCCCCN1C(=O)/C(=C\c2ccc(-c3ccc(Cl)cc3)o2)SC1=S | 61* | 101 | 27* | · | 65* | 81* | 74* | 16* | 25*
Cc1cc(C)nc(NN2C(=O)/C(=C/c3ccc(O)cc3)SC2=S)n1 | 92* | 94* | 58* | · | 68* | 71* | 46 | -13 | 83*
O=[N+]([O-])c1ccc(N/N=C/c2c[nH]c3ccccc23)c(S(=O)(=O)Nc2ccc(Cl)cc2)c1 | 39* | 65* | 36* | · | 107* | 108* | 82* | 7 | 12
O=C(NC(=S)N1CCOCC1)c1ccc(F)cc1 | 4 | 2 | 0 | i | · | · | · | · | ·
O=C(N/N=C/c1c(O)ccc2ccccc12)c1ccc(Br)o1 | 37* | 13 | 39* | i | 51* | 56* | 66* | 12 | 6
Cc1c(N=C2Nc3cccc4cccc2c34)c(=O)n(-c2ccccc2)n1C | 19 | 43*! | 88* | · | 109* | 114* | · | · | · | Rpn11 confirm=-10;MMP-2 counter-1=-38;Thrombin FP=+
CC1(C(=O)NCc2ccccc2)CCC(=O)N1C1CC1 (centres undefined) | -8 | 0 | · | i | · | · | · | · | ·
CC(C)N=C1NN=C(c2cccs2)CS1 | 5 | 3 | -1 | i | · | · | · | · | ·
CN(C)c1ccc(/C=C2\SC(N3CCCCC3)=NC2=O)cc1 | 84* | 118 | 106* | · | 116* | 116* | 63* | 2 | 78*
COc1ccccc1N1C(=N)S/C(=C\c2ccc(-c3ccccc3C(=O)O)o2)C1=O | 35* | 15 | 57* | + | 76* | 87* | 60* | 8 | 31* | Rpn11 confirm=74*;MMP-2 counter-1=24;Thrombin FP=47*
CN1CCc2c(sc3nc(SCC(=O)NCc4ccco4)n(-c4ccccc4)c(=O)c23)C1 | 17 | 32 | 30* | · | 38* | 51* | · | · | ·
Cc1cc(/C=C2\SC(=S)NC2=O)c(C)n1-c1ccc(O)cc1 | 60* | 99* | 95* | · | 108* | 119* | 50* | 28* | 50*
N#CC1=C(N)SC(N)=C(C#N)C1c1ccnc2ccccc12 | 45* | 39* | 103* | · | 74* | 85* | 135* | -16 | 30*
Cc1[nH]c2ccccc2c1/C=N/Nc1ccc([N+](=O)[O-])cc1 | 49* | 68* | 95* | + | 100* | 102* | 75* | 5 | 44* | Rpn11 confirm=83*;MMP-2 counter-1=-28;Thrombin FP=81*
O=c1cc(-c2c(F)c(F)c(F)c(F)c2F)oc2ccccc12 | 7 | 1 | -1 | i | · | · | · | · | ·
CC(C)n1cnc2c(Nc3ccc(F)c(Cl)c3)nc(NCCO)nc21 | -2 | -13 | -4 | i | · | · | · | · | ·
CSc1ccccc1-c1ccc2nccn2c1 | 0 | 1 | · | i | · | · | · | · | ·
SMILES | CSN inh | HNF4A DNA FP | TPT1 inh | Rpn11 block | TPT1 inh confirm | RNase T1 counter | CSN5 deneddyl | MMP-2 counter-2 | Thrombin counter | others
COC(=O)C1C2CC3c4[nH]c5cc(OC)ccc5c4CCN3CC2CC(OC2CCCCO2)C1OC (centres undefined) | 1 | 31 | · | i | · | · | · | · | ·
COc1ccc(C)cc1Nc1nc(-c2c[nH]c3ccccc23)cs1 | 16 | 20 | 31* | + | 26* | 36* | · | · | · | Rpn11 confirm=8;MMP-2 counter-1=28;Thrombin FP=1
CCNc1ccc(Br)cc(C(=O)/C=C/c2ccc3c(c2)OCO3)c1=O | 47* | -11 | 31* | + | 26* | 48* | 71* | -3 | 24* | Rpn11 confirm=20;MMP-2 counter-1=9;Thrombin FP=1
O=C(CCNC(=O)c1ccccc1)NCCCc1ccccc1 | 0 | -3 | · | i | · | · | · | · | ·
O=C(O)c1cccc(-c2ccc(/C=c3/sc4nc5ccccc5n4c3=O)o2)c1 | 129* | 38* | 97* | · | 118* | 121* | -45 | 19* | 78*
COc1cc(/C=C2\SC(=S)N(NC(=O)c3ccccc3O)C2=O)ccc1O | 50* | 41* | 31* | · | 34* | 47* | 58* | -5 | 63*
COc1ccc(CCNC(=O)CSc2ccc(-c3ccccc3)nn2)cc1OC | 3 | -2 | 4 | i | · | · | · | · | ·
